Hits are enriched below; roughly 2.6% of the tested compounds scored in any of these assays.
Scp1 inh – Scp-1 phosphatase inhibitors, primary screen, biochemical, colorimetric, uHTS | Carboxy-terminal domain RNA polymerase II polypeptide A small phosphatase 1 (Homo … | Recombinant Scp1, phosphopeptide, malachite green phosphate absorbance | inhibition, % at 20 µM | 340,000 tested, 0.88% active | AID 493091, 2011;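 active = inhibition above about 50% at 20 µM, limit read from the data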
Target sequence (Q9GZU7 76-261 limits assumed): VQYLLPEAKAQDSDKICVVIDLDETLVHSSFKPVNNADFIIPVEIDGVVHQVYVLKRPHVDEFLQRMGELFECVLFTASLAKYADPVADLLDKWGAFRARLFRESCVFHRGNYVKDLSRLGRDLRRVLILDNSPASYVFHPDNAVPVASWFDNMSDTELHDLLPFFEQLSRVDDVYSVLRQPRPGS
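Test system: SCP-1 catalytic domain; Buffer or medium: Acidic Tris acetate buffer with magnesium and detergent; Also added: Phosphorylated 17-residue peptide substrate; Compound: single 20 µM dose, 1% DMSO; Schedule: enzyme reaction 45 min at room temperature, colour 5 min, stabilisation 30 min; Signal: Phosphate-binding colour reagent, absorbance read at 630 nm.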
rCAG binder – binders of r(CAG) RNA repeats, primary screen, biochemical, fluorescence. r(CAG) RNA repeat, TO-PRO-1 dye displacement fluorescence. inhibition, % at 3 µM. 370,000 tested, 1.3% active. AID 651821, 2012;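 active = inhibition above the plate cutoff, the mean of all test compounds on that plate plus 3 SD, cut at about 35% in these data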;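 note: higher means more dye released from RNA so lower well fluorescence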
STEP block – STEP phosphatase inhibitors, primary screen, biochemical, fluorescence intensity, uHTS. Tyrosine-protein phosphatase non-receptor type 5 (Homo sapiens), P54829. recombinant STEP, OMFP fluorogenic substrate. inhibition, % at 20 µM. 360,000 tested, 0.25% active. AID 588621, 2011;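 active = inhibition at 20 µM, scaled per plate between control wells, above about 37%, limit read from the data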
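Measure: Control-normalized % inhibition with plate pattern correction | Test system: STEP phosphatase, cell-free reaction | Medium: pH 6.0 Bis-Tris with DTT and Tween 20 | Technique: Fluorescence, 480/540 nm | Times: Reaction 20 min, ambient temperature | Doses: Single compound dose of 20 µM, 1% DMSO final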
LMPTP block – LMPTP phosphatase inhibitors, primary screen, biochemical, fluorescence intensity, uHTS. inhibition, % at 20 µM. 360,000 tested, 0.22% active. recombinant LMPTP-A, OMFP fluorogenic substrate. Low molecular weight phosphotyrosine protein phosphatase (Homo sapiens), P24666;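 active = compounds that cut the enzyme signal by at least half of the control window in the single-dose screen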
Target sequence (P24666 whole entry, looked up): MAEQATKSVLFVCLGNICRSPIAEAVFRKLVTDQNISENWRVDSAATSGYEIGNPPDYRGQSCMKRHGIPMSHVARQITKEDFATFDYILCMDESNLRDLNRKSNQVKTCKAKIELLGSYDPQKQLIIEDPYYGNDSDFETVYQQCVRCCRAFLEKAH
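Assay system: LMPTP-A, protein tyrosine phosphatase of low molecular weight / Medium: pH 6.0 Bis-Tris buffer with DTT and Triton X-100 / Schedule: 50 min enzyme reaction at room temperature, protected from light / Measured by: endpoint fluorescence intensity from OMFP dephosphorylation / Read-out basis: % inhibition relative to no-enzyme and uninhibited control wells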
NadD inh – inhibitors of S. aureus NadD, primary screen, biochemical, colorimetric, uHTS; 360,000 tested, 0.78% active; Nicotinate-nucleotide adenylyltransferase NadD (Staphylococcus aureus N315); purified NadD enzyme, colorimetric absorbance read-out; inhibition, % at 20 µM; in the data active = inhibition above about 26%
Of the large screens only hits and unclear results are named; the others gave an inactive call.

COc1ccc(S[C@]2(C(=O)N3CCN(c4ncccn4)CC3)CC(=O)N(c3ccc(Cl)cc3)[C@@H]2c2ccc(OC)cc2)cc1	none (no result: Scp1 inh, STEP block, LMPTP block, NadD inh)
O=C1C(NC(=O)C(F)(F)Br)CCCCN1Cc1cccc(C(F)(F)F)c1 (stereo not drawn)	none (no result: Scp1 inh, STEP block, LMPTP block, NadD inh)
O=C(Nc1ccc(Nc2ccncc2)cc1)c1ccc(Nc2ccnc3ccc([N+](=O)[O-])cc23)cc1[N+](=O)[O-]	LMPTP block 89
COCC(=O)Nc1ccc(S(=O)(=O)Nc2onc(C)c2C)cc1	none (no result: Scp1 inh)
CCC1=Nc2cc(C(=O)NCCCN3CCN(C)CC3)ccc2Sc2ccccc21	none
O=C(NCCc1ccccc1F)c1cc2ccccn2n1	none (no result: Scp1 inh, STEP block, LMPTP block, NadD inh)
Cc1cc(/C=C(/C#N)c2nc3ccccc3[nH]2)c(C)n1-c1cccc([N+](=O)[O-])c1	NadD inh 41.4
C#CCOCCOCCOCCNc1nc(N2CCN(C(=O)CCCCCCCCCCNC(=O)[C@H](CCCCN)n3cc(C[C@@H](C)CC)nn3)CC2)nc(N2CCN(C(=O)CCCCCCCCCCNC(=O)[C@H](CCCN=C(N)N)n3cc(C[C@@H](C)CC)nn3)CC2)n1	Scp1 inh 58.2, NadD inh 64.3 (no result: rCAG binder)
CCN1/C(=C/c2cccc[n+]2C)Sc2ccc(OC)cc21	Scp1 inh 108.9
CC(C)C(NC(=O)C12CC3CC(CC(C3)C1)C2)C(=O)N/N=C/C1=C(N2CCOCC2)C(=C\c2ccc([N+](=O)[O-])cc2)/CC1 (stereo not drawn)	NadD inh 31.7
CCOC(=O)/C(=C\c1cccc(O)c1)c1nc2sc(C)c(C)c2c(=O)[nH]1	STEP block 84.6
C[n+]1cccc2cccc([O-])c21	LMPTP block 52.2
C#CCOCCOCCOCCNc1nc(N2CCN(C(=O)CCCCCCCCCCNC(=O)Cn3cc(C[C@@H](C)O)nn3)CC2)nc(N2CCN(C(=O)CCCCCCCCCCNC(=O)[C@@H]([C@H](C)CC)n3cc(CCCCCN)nn3)CC2)n1	NadD inh 33.5 (no result: rCAG binder)
CCN1CCN(Cc2ccc(NC(=O)c3ccc(C)c(NC(=O)c4nccn4C)c3)cc2C(F)(F)F)CC1	none
CCC1=NN2C(=N)/C(=C/c3ccc(OS(=O)(=O)c4ccccc4)c(OC)c3)C(=O)N=C2S1	NadD inh 82
COC(=O)c1cc(C2(c3c[nH]c4ccccc34)CCN(C(=O)OC(C)(C)C)CC2)n2ccccc12	none (no result: Scp1 inh, STEP block, LMPTP block, NadD inh)
O=C1NC(=Nc2ccc3ccccc3c2)S/C1=C/c1ccco1	rCAG binder 44, NadD inh 34
O=C(Nc1nc2ccccc2s1)c1cccc(S(=O)(=O)N2CCc3ccccc32)c1	none
COC[C@@H]1CCCN1c1cccc2c1S(=O)(=O)N1CC[C@@H](C1)O2	none (no result: Scp1 inh, STEP block, LMPTP block, NadD inh)
CCc1nnc(NS(=O)(=O)c2ccc(NC(=O)/C=C/c3ccc(OC)cc3OC)cc2)s1	rCAG binder 82.3
C[C@H]1c2cccc(O)c2C(O)=C2C(=O)[C@]3(O)C(O)=C(C(N)=O)C(=O)[C@@H](N(C)C)[C@@H]3[C@@H](O)[C@@H]21	none (no result: rCAG binder)
O=C(CCCn1c(SCC(=O)c2ccc(O)c(O)c2)nc2ccccc2c1=O)NCC1CCCO1 (stereo not drawn)	LMPTP block 51
COC(=O)C1=C(C)N(Cc2ccc(Br)cc2)C(=S)NC1c1ccccc1 (stereo not drawn)	none (no result: Scp1 inh, STEP block, LMPTP block, NadD inh)
CCOc1ccc(-n2c(COc3ccc(C)cc3)nnc2SCC(=O)c2ccc3ccccc3c2)cc1	none (no result: Scp1 inh, STEP block, LMPTP block, NadD inh)
C#CCOCCOCCOCCNc1nc(N2CCOCC2)nc(N2CCN(C(=O)[C@H](Cc3cc4ccccc4[nH]3)n3cc([C@@H](N)C(C)CC)nn3)CC2)n1 (stereo partly drawn)	none
C#CCOCCOCCOCCNc1nc(N2CCN(C(=O)CCCCCCCCCCNC(=O)[C@H](CCCCN)n3cc(CCO)nn3)CC2)nc(N2CCN(C(=O)CCCCCCCCCCNC(=O)[C@H](CCCCN)n3cc(C[C@@H](C)CC)nn3)CC2)n1	none (no result: rCAG binder, STEP block, LMPTP block, NadD inh)
COCc1cc(=O)n2[nH]c(N)nc2n1	none
CCN1/C(=C/c2ccc3ccccc3[n+]2CC)C=Cc2ccccc21	Scp1 inh 104
COc1ccc2[nH]c(=O)c(CN(C3CCCCC3)C(c3nnnn3Cc3ccco3)C(C)C)cc2c1 (stereo not drawn)	NadD inh 59.1 (no result: rCAG binder)
O=C(NCC1CCN(C(=O)C(=O)c2cccs2)CC1)c1ccncc1	none (no result: Scp1 inh, STEP block, LMPTP block, NadD inh)
Cc1ccc(C(=O)C2CCN(CC(=O)N3CCOCC3)CC2)cc1	none (no result: Scp1 inh, STEP block, LMPTP block, NadD inh)
CCCCN1C(=O)N2CCc3ccccc3C2CS1(=O)=O (stereo not drawn)	none (no result: Scp1 inh, STEP block, LMPTP block, NadD inh)
CN(C)/C=C/C(=O)c1ccc(OCCN(C)c2ccccn2)cc1	LMPTP block 51.2
CC(C)c1ccc(C(CC(=O)c2ccc(Cl)cc2)C(=O)O)cc1 (stereo not drawn)	rCAG binder 45
O=C(/C=C/c1ccco1)c1cccc([N+](=O)[O-])c1	rCAG binder 38.8

Screens as filed in PubChem BioAssay.
